Source: PubChem BioAssay (Broad Institute)
The sample as a whole holds a higher share of hits than the screen did.
T cruzi growth-1 – blocks T. cruzi growth in NIH3T3 culture | T. cruzi beta-gal in NIH3T3, GalScreen luminescence, 90 h | inhibition, % at 8.34 µM | 77,000 compounds, 5.9% hits;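 active = mean inhibition above about 93%, with at least 55% of replicates each passing it, limit read from the data, passing the limit was not always enough; inconclusive = only one of those two conditions holds; inactive = neither condition holds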
GASC1 inh – inhibitors of human demethylase GASC-1 KDM4C | 96,000 compounds, 0.15% hits | inhibition, % at 12.5 µM | GST-KDM4C 2-372, H3K9me3 peptide, LANCE TR-FRET;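 active = mean replicate inhibition above about 25%, with at least 55% of replicates also reaching it, limit read from the data, passing the limit was not always enough; inconclusive = only one of those two conditions met; inactive = neither condition met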
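material = GST-tagged GASC-1 (JMJD2C) catalytic fragment, aa 2-372 | amount = enzyme final amount 10 nM | medium = HEPES buffer, pH 7.5, plus ascorbate | also added = H3K9me3 peptide substrate, Fe(II), 2-oxoglutarate | dosing = single dose | times = 30 min demethylation and 1 h detection at room temperature | detection = LANCE TR-FRET | read-out basis = Fall in 671/618 emission ratio as inhibition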
IDH1 R132H inh – inhibitors of human IDH1 R132H; O75874; IDH1 R132H reductase, diaphorase/resazurin fluorescence, 60 min; inhibition, % at 10 µM; 70,000 compounds, 0.18% hits; in the data active = inhibition above about 34%; inconclusive = no clear call, values can overlap the other calls; inactive = below about 11%;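 note: 0% = DMSO and 100% = no enzyme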
Target sequence (O75874 whole entry R132H): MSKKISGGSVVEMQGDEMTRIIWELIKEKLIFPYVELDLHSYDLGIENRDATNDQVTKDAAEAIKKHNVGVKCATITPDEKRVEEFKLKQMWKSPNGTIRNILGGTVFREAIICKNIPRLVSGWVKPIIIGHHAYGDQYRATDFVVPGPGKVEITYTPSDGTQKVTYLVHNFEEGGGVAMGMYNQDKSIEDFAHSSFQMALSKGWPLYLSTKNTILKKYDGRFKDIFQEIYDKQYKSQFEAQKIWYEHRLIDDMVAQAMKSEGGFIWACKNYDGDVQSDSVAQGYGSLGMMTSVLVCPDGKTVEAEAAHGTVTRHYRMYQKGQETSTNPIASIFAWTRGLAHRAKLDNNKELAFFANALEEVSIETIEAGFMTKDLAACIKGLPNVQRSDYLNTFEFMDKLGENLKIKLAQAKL
T cruzi growth-2 – inhibitors of T. cruzi proliferation. shares compounds with T cruzi growth-1. 5,600 compounds, 72% hits. inhibition, % at 8.35 µM. AID 651739. T. cruzi beta-gal in NIH3T3, GalScreen luminescence, 90 h;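 active = mean replicate inhibition above about 95% and at least 55% of replicates individually reaching it, limit read from the data; inconclusive = only one of the two criteria is met; inactive = neither criterion is met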
T cruzi growth-3 – blocks T. cruzi growth in NIH3T3 host cells | 5,600 compounds, 21% hits | inhibition, % at 2.09 µM | T. cruzi beta-gal in NIH3T3, GalScreen luminescence, 90 h | shares compounds with T cruzi growth-1;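 active = mean inhibition above about 95%, with at least 55% of replicates also reaching it, limit read from the data; inconclusive = meets just one of the two conditions; inactive = meets neither condition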;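 note: plate controls were neutral control median for no effect and positive control median for full effect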
NIH3T3 tox – cytotoxicity in mouse NIH/3T3 fibroblasts. NIH/3T3 viability, CellTiter-Glo ATP luminescence, 90 h. AID 651742. cytotoxicity (signal decrease), % at 8.35 µM. 5,600 compounds, 14% hits. shares compounds with T cruzi growth-1;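 active = mean signal decrease across replicates above about 35% based on untreated-well scatter, with enough replicates individually passing, limit read from the data; inconclusive = no rule stated though some were filed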;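 note: 0% = median of neutral control wells and 100% = median of positive control wells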
3T3 cytotox 2 – cytotoxicity in mouse NIH/3T3 fibroblasts; shares compounds with T cruzi growth-1; NIH/3T3 viability, CellTiter-Glo ATP luminescence, 90 h; inhibition, % at 24.9 µM; 5,600 compounds, 56% hits;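 active = mean loss of cell viability signal at or above a set limit, and enough replicates individually reaching it; inconclusive = meets only the mean limit or only the replicate share; inactive = meets neither condition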;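 note: 0% = median of neutral control wells and 100% = median of positive control wells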
Starred values were filed as active, the others as inactive.

Results for CC(C)CC#Cc1ccc2c(c1)O[C@H](CN(C)Cc1ccccc1)[C@@H](C)CN([C@@H](C)CO)S2(=O)=O ?
T cruzi growth-1: 123.5*; GASC1 inh: -1.6; IDH1 R132H inh: 0.0; T cruzi growth-2: 100.0*; T cruzi growth-3: 114.3*; NIH3T3 tox: -4.6; 3T3 cytotox 2: 103.8*

How did CC(C)CC#Cc1ccc2c(c1)O[C@@H](CN(C)C(=O)NC1CCCC1)[C@@H](C)CN([C@@H](C)CO)S2(=O)=O do in these assays?
T cruzi growth-1: 120.1*; GASC1 inh: -1.3; IDH1 R132H inh: -0.2; T cruzi growth-2: 100.9*; T cruzi growth-3: 83.6; NIH3T3 tox: -19.2; 3T3 cytotox 2: 104.1*

How did COCC(=O)N1[C@H](C#N)[C@@H](c2ccc(C3=CCCCC3)cc2)[C@@H]1CO do in these assays?
T cruzi growth-1: 86.3; GASC1 inh: -0.4

What do the screens show for `O=C(OCc1cccc([N+](=O)[O-])c1)c1ccc(NC(=O)c2ccco2)cc1`?
IDH1 R132H inh: 0.4

How did O=C(NCCCN1CCOCC1)[C@H]1N[C@H]2c3ccc(C4=CCCCC4)c(=O)n3C[C@H]2[C@@H]1CO do in these assays?
T cruzi growth-1: inconclusive; GASC1 inh: -2.4; T cruzi growth-2: -18.9; T cruzi growth-3: -15.0; NIH3T3 tox: -9.3; 3T3 cytotox 2: 0.3

How did Cc1ccc(-c2ccc3c(c2)O[C@H](CN(C)Cc2cncnc2)[C@@H](C)CN([C@@H](C)CO)S3(=O)=O)cc1 do in these assays?
GASC1 inh: -0.5; IDH1 R132H inh: -3.2

What do the screens show for `C[C@@H]1CN([C@@H](C)CO)S(=O)(=O)c2ccc(/C=C/c3ccccc3)cc2O[C@H]1CN(C)C(=O)NC1CCCC1`?
T cruzi growth-1: 101.2; GASC1 inh: 0.6; IDH1 R132H inh: 4.1

Results for CC(=O)N(C)C[C@@H]1Oc2cc(C#Cc3ccccn3)ccc2S(=O)(=O)N([C@H](C)CO)C[C@H]1C ?
T cruzi growth-1: 43.4; GASC1 inh: 0.3; IDH1 R132H inh: -0.4

How did C/C=C/c1ccc([C@@H]2[C@H](CO)N3CCCCN(S(=O)(=O)c4ccccc4)C[C@@H]23)cc1 do in these assays?
T cruzi growth-1: 68.8; GASC1 inh: -1.4

How did C[C@@H]1CCCCO[C@H](CN(C)Cc2ccccc2)[C@H](C)CN([C@@H](C)CO)C(=O)c2cc(NS(C)(=O)=O)ccc2O1 do in these assays?
T cruzi growth-1: 56.5; GASC1 inh: 0.2; IDH1 R132H inh: -3.8

How did O=C([C@H]1[C@H](CO)[C@H]2Cn3c(cccc3=O)[C@@H]1N2Cc1cccc(Cl)c1)N1CCOCC1 do in these assays?
T cruzi growth-1: 99.6*; GASC1 inh: -1.2; T cruzi growth-2: -37.8; T cruzi growth-3: 26.8; NIH3T3 tox: -10.3; 3T3 cytotox 2: -1.5

Results for Cc1ccccc1-c1ccc([C@@H]2[C@@H](CO)N3CCCCN(C(=O)NC4CCCC4)C[C@H]23)cc1 ?
T cruzi growth-1: 95.2; GASC1 inh: -1.3

What do the screens show for `Cc1ccccc1S(=O)(=O)N1CCCCN2[C@H](C1)[C@H](c1ccc(-c3cncnc3)cc1)[C@@H]2CO`?
T cruzi growth-1: 101.8*; GASC1 inh: 0.0; T cruzi growth-2: 99.6*; T cruzi growth-3: 19.2; NIH3T3 tox: 12.3; 3T3 cytotox 2: 23.6

Results for COc1cccc(-c2cnc3c(c2)C(=O)N([C@H](C)CO)C[C@H](C)[C@H](CN(C)Cc2ccccc2)O3)c1 ?
T cruzi growth-1: 15.6; GASC1 inh: -1.2; IDH1 R132H inh: -1.6

How did COC(=O)c1cc(OC)c(OC)cc1NC(=O)COc1ccc(Br)c(C)c1 do in these assays?
IDH1 R132H inh: -0.1

How did O=C(Nc1ccccc1F)N1CCCCN2[C@H](CO)[C@H](c3ccc(/C=C/c4ccccc4)cc3)[C@H]2C1 do in these assays?
T cruzi growth-1: 81.8; GASC1 inh: 12.2

What do the screens show for `O=C(O)C1C2C=CC(C2)C1C(=O)N1CCc2c([nH]c3ccccc23)C1C(F)(F)F` (stereo not given)?
IDH1 R132H inh: -1.6

How did COc1ccc(NC(=O)Nc2ccc3c(c2)C(=O)N([C@@H](C)CO)C[C@H](C)[C@@H](CN(C)S(=O)(=O)c2ccc(Cl)cc2)OCCCC[C@@H](C)O3)cc1 do in these assays?
T cruzi growth-1: 106.7*; GASC1 inh: -0.5; IDH1 R132H inh: 5.0; T cruzi growth-2: 108.7*; T cruzi growth-3: 112.1*; NIH3T3 tox: 0.7; 3T3 cytotox 2: 18.2

How did C[C@H](CO)N1C[C@H](C)[C@@H](CN(C)S(=O)(=O)c2cccs2)OCCCC[C@H](C)Oc2ccc(NC(=O)Nc3ccc(F)cc3)cc2C1=O do in these assays?
T cruzi growth-1: 79.3; GASC1 inh: -1.7

What do the screens show for `O=C(C[C@@H]1CC[C@H]2[C@@H](COC[C@@H](O)CN2C(=O)Nc2ccc(Cl)c(Cl)c2)O1)NCc1ccc(Cl)c(Cl)c1`?
T cruzi growth-1: 85.9; GASC1 inh: 0.1

What do the screens show for `COc1ccc(S(=O)(=O)Nc2ccc3c(c2)C(=O)N([C@@H](C)CO)C[C@@H](C)[C@H](CN(C)S(=O)(=O)c2ccc(Cl)cc2)OCCCC[C@H](C)O3)cc1`?
T cruzi growth-1: 99.7*; GASC1 inh: -1.3; IDH1 R132H inh: 0.5; T cruzi growth-2: 108.3*; T cruzi growth-3: 89.7; NIH3T3 tox: -0.8; 3T3 cytotox 2: 2.8

Results for O=C(CN1CCOCC1)N1CCCCN2[C@@H](CO)[C@H](c3ccc(C#Cc4ccccc4)cc3)[C@@H]2C1 ?
T cruzi growth-1: 84.7; GASC1 inh: 0.1

What do the screens show for `C/C=C/c1ccc([C@@H]2[C@@H](C#N)N(S(=O)(=O)c3cccc(F)c3)[C@@H]2CO)cc1`?
T cruzi growth-1: 107.1*; GASC1 inh: -0.6; T cruzi growth-2: 81.6; T cruzi growth-3: 45.8; NIH3T3 tox: 11.1; 3T3 cytotox 2: 25.2*

Results for CCOc1ccccc1NC(=O)c1ccsc1NC(=O)c1cc2ccccc2oc1=O ?
IDH1 R132H inh: -0.2

How did C[C@@H]1CN([C@@H](C)CO)C(=O)c2cc(NS(=O)(=O)c3ccc(Cl)cc3)ccc2O[C@@H](C)CCCCO[C@@H]1CN(C)S(=O)(=O)c1ccccc1 do in these assays?
T cruzi growth-1: 82.7; GASC1 inh: 0.6; IDH1 R132H inh: 0.9

What do the screens show for `C[C@@H]1CN([C@H](C)CO)C(=O)c2cc(NC(=O)CCC(F)(F)F)ccc2O[C@@H]1CN(C)CC1CCCCC1`?
T cruzi growth-1: 19.3; GASC1 inh: -0.2; IDH1 R132H inh: -2.9
